According to ChEMBL document CHEMBL3120102, “Structure-based design, synthesis and biological evaluation of novel anthra[1,2-d]imidazole-6,11-dione homologues as potential antitumor agents” (2013):

How the values were obtained:
[1] = molecular target: Telomerase reverse transcriptase (Homo sapiens) (UniProt O14746); assay: Inhibition of human tert transcriptional activity assessed as SEAP activity at 100 uM after 24 hrs by SEAP reporter assay; parameters: scale not given: the % may be the effect or the level left
Sequence of Telomerase reverse transcriptase (Homo sapiens) (O14746 whole entry): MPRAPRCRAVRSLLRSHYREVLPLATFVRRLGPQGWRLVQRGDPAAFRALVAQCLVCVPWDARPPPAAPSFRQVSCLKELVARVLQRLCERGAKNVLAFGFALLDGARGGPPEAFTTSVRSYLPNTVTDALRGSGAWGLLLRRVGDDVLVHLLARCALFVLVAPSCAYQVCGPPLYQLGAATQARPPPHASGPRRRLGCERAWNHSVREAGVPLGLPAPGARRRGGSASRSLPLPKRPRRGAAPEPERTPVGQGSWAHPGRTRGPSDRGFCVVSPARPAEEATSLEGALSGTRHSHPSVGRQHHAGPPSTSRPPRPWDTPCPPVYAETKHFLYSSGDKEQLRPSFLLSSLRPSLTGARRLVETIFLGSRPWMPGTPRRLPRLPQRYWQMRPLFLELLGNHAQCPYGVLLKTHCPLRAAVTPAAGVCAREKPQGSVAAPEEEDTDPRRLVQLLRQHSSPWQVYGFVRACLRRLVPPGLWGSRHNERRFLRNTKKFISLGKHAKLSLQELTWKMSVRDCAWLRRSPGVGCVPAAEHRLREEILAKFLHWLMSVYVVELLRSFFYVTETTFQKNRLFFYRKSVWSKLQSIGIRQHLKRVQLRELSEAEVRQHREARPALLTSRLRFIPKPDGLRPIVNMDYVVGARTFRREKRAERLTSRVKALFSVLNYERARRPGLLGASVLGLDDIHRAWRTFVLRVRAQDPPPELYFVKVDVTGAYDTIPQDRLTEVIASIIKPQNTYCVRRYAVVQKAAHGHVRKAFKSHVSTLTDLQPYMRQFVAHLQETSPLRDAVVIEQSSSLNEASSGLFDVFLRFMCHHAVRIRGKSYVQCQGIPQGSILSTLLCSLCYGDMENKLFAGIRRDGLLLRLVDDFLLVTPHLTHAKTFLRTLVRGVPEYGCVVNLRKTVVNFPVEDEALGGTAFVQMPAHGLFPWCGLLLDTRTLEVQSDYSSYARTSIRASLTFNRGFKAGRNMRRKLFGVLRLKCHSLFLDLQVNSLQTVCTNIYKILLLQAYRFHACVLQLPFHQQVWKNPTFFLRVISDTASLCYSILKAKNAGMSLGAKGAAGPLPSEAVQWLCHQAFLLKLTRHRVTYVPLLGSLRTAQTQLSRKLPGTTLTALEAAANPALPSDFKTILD
Procedure, shortened: (§1)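 Reporter assay for hTERT transcriptional activity using secreted alkaline phosphatase. About 2 × 10³ cells per well were grown for 24 h at 37 °C, then given fresh medium. Buffer was added to the medium: 2 M diethanolamine, 1 mM MgCl2 and 20 mM L-homoarginine. p-Nitrophenyl phosphate was added to 12 mM final. The rate of absorbance increase was read at 405 nm.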

[2] = Cytotoxicity against human H1299 cells assessed as cell viability at 100 uM after 48 hrs by MTT assay; format: functional; conditions: NCI-H1299, 48 h, read-out: Activity
Procedure, shortened: (§2)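 About 2×10³ H1299 cells per well were grown for 24 h at 37 °C in 5% CO2. Compound was dissolved in DMSO immediately before use, diluted in complete medium and left on cells for 48 h. MTT was then added for 4 h at 37 °C, followed by SDS/DMF lysis buffer for 16 h at 37 °C. Absorbance was read at 550 nm.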

[3] = molecular target: Telomerase reverse transcriptase (Homo sapiens) (UniProt O14746); assay: Inhibition of human tert transcriptional activity assessed as SEAP activity at 10 uM after 24 hrs by SEAP reporter assay; parameters: scale not given: the % may be the effect or the level left; procedure, shortened: as §1
[4] = molecular target: Telomerase reverse transcriptase (Homo sapiens) (UniProt O14746); assay: Inhibition of human tert transcriptional activity assessed as SEAP activity at 1 uM after 24 hrs by SEAP reporter assay; parameters: scale not given: the % may be the effect or the level left; procedure, shortened: as §1
[5] = Cytotoxicity against human H1299 cells assessed as cell viability at 10 uM after 48 hrs by MTT assay; format: functional; conditions: NCI-H1299, 48 h, read-out: Activity; procedure, shortened: as §2
[6] = Cytotoxicity against human H1299 cells assessed as cell viability at 1 uM after 48 hrs by MTT assay; format: functional; conditions: NCI-H1299, 48 h, read-out: Activity; procedure, shortened: as §2

| Activity [1] | Activity [3] | Activity [4] | Compound | viability at 100 µM [2] | viability at 10 µM [5] | viability at 1 µM [6] |
| --- | --- | --- | --- | --- | --- | --- |
| 53% | 105% | 111% | CCCCSc1nc2ccc3c(c2[nH]1)C(=O)c1ccccc1C3=O | 77% | 135% | 82% |
| 81% | 104% | 98% | O=C1c2ccccc2C(=O)c2c1ccc1nc(SC(=O)N3CCCCC3)[nH]c21 | 116% | 116% | 97% |
| 41% | 58% | 92% | O=C1c2ccccc2C(=O)c2c1ccc1nc(SCCCCCBr)[nH]c21 | 37% | 82% | 84% |
| 29% | 83% | 88% | Cc1ccccc1CSc1nc2ccc3c(c2[nH]1)C(=O)c1ccccc1C3=O | 76% | 81% | 88% |
| 54% | 96% | 100% | O=C1c2ccccc2C(=O)c2c1ccc1nc(SCCCCCl)[nH]c21 | 83% | 97% | 91% |
| 36% | 105% | 119% | O=C1c2ccccc2C(=O)c2c1ccc1nc(SCCN3CCOCC3)[nH]c21 | 73% | 127% | 106% |
| 95% | 105% | 96% | O=C1c2ccccc2C(=O)c2c1ccc1nc(SC(=O)N3CCCC3)[nH]c21 | 124% | 117% | 110% |
| 49% | 93% | 96% | CCN(CC)C(=O)CSc1nc2ccc3c(c2[nH]1)C(=O)c1ccccc1C3=O | 54% | 90% | 97% |
| 67% | 90% | 87% | O=C1c2ccccc2C(=O)c2c1ccc1nc(SCCC(=O)N3CCCC3)[nH]c21 | 57% | 110% | 107% |
| 61% | 83% | 88% | COC(=O)CCCSc1nc2ccc3c(c2[nH]1)C(=O)c1ccccc1C3=O | 57% | 83% | 83% |
| 40% | 87% | 103% | O=C1c2ccccc2C(=O)c2c1ccc1nc(SCC(=O)N3CCOCC3)[nH]c21 | 70% | 88% | 91% |
| 8% | 50% | 85% | O=C1c2ccccc2C(=O)c2c1ccc1nc(SCCCN3CCCCC3)[nH]c21 | 38% | 70% | 71% |
| 38% | 99% | 89% | CN1CCN(C(=O)Sc2nc3ccc4c(c3[nH]2)C(=O)c2ccccc2C4=O)CC1 | 71% | 120% | 102% |
| 69% | 91% | 97% | C=CCSc1nc2ccc3c(c2[nH]1)C(=O)c1ccccc1C3=O | 79% | 96% | 100% |
| 71% | 87% | 93% | O=C1c2ccccc2C(=O)c2c1ccc1nc(SC(=O)N3CCOCC3)[nH]c21 | 90% | 94% | 89% |
| 88% | 104% | 106% | CCN(CC)C(=O)Sc1nc2ccc3c(c2[nH]1)C(=O)c1ccccc1C3=O | 116% | 119% | 118% |
| 64% | 87% | 88% | COC(=O)/C=C/CSc1nc2ccc3c(c2[nH]1)C(=O)c1ccccc1C3=O | 72% | 75% | 98% |
| 75% | 96% | 102% | O=C(Sc1nc2ccc3c(c2[nH]1)C(=O)c1ccccc1C3=O)c1cc(C(F)(F)F)ccc1C(F)(F)F | 79% | 100% | 95% |
| 89% | 100% | 104% | Cc1cc(C(=O)Sc2nc3ccc4c(c3[nH]2)C(=O)c2ccccc2C4=O)c(C)o1 | 95% | 91% | 95% |
| 53% | 98% | 105% | O=C1c2ccccc2C(=O)c2c1ccc1nc(SCCCCCCCl)[nH]c21 | 88% | 85% | 83% |
| 45% | 97% | 105% | O=C1c2ccccc2C(=O)c2c1ccc1nc(SCCC(=O)N3CCOCC3)[nH]c21 | 50% | 102% | 99% |
| 64% | 100% | 100% | O=C1c2ccccc2C(=O)c2c1ccc1nc(SCC(=O)N3CCCC3)[nH]c21 | 62% | 102% | 89% |
| 64% | 98% | 97% | CCN(CC)C(=O)CCSc1nc2ccc3c(c2[nH]1)C(=O)c1ccccc1C3=O | 44% | 77% | 94% |
| 14% | 100% | 111% | O=C1c2ccccc2C(=O)c2c1ccc1nc(SCCN3CCCCC3)[nH]c21 | 30% | 79% | 86% |
| 81% | 92% | 98% | O=C(Sc1nc2ccc3c(c2[nH]1)C(=O)c1ccccc1C3=O)c1ccccc1[N+](=O)[O-] | 76% | 78% | 80% |
| – | 77% | – | Nc1ccc2c(c1N)C(=O)c1ccccc1C2=O | 39% | 95% | 105% |
| 5% | 14% | 34% | COc1cccc2c1C(=O)c1c(O)c3c(c(O)c1C2=O)C[C@@](O)(C(=O)CO)C[C@@H]3O[C@H]1C[C@H](N)[C@H](O)[C@H](C)O1 [DOXORUBICIN] | 0% | 0% | 17% |
| 85% | 91% | 94% | CCCN(CCC)C(=O)CSc1nc2ccc3c(c2[nH]1)C(=O)c1ccccc1C3=O | 93% | 86% | 95% |
| 52% | 85% | 94% | C#CCSc1nc2ccc3c(c2[nH]1)C(=O)c1ccccc1C3=O | 75% | 96% | 94% |
| 81% | 95% | 97% | O=C(CCc1ccccc1)Sc1nc2ccc3c(c2[nH]1)C(=O)c1ccccc1C3=O | 69% | 93% | 95% |

| Compound | Activity [1] | Activity [3] | Activity [4] | viability at 100 µM [2] | viability at 10 µM [5] | viability at 1 µM [6] |
| --- | --- | --- | --- | --- | --- | --- |
| O=C1c2c(O)ccc(O)c2C(=O)c2c(NCCNCCO)ccc(NCCNCCO)c21 [MITOXANTRONE] | 7% | 10% | 21% | 0% | 0% | 24% |
